Experimental data as given in ChEMBL document CHEMBL1152819, “Evaluation of hexadecyloxypropyl-9-R-[2-(Phosphonomethoxy)propyl]- adenine, CMX157, as a potential treatment for human immunodeficiency virus type 1 and hepatitis B virus infections” (Antimicrob Agents Chemother, 2007).
Blank lines part the entries; values can stand above or below the compound they belong to.

Experiments:
[1] = tested on: Human immunodeficiency virus 1; test: Antiviral activity against HIV1 LAI in human MT2 cells assessed as inhibition of p24 antigen production by ELISA; assay type: functional, organism-based; settings: Human immunodeficiency virus 1, LAI
Outline: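 MT-2 cells in RPMI 1640 with 10% FBS and 10 mM HEPES, infected with HIV-1 LAI at MOI 0.001 TCID50/cell. Incubated with threefold serial dilutions, three wells per dilution. EC50 taken as the concentration inhibiting p24 antigen production by 50%.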

Rattus norvegicus [2] = test: AUC (0 to infinity) in Sprague-Dawley rat assessed as tenofovir level at 10 mg/kg, po administered daily for 7 days measured on day 7; assay type: ADME, organism-based, Plasma; design: time infinity, dose 10 mg/kg, route oral; settings: in vivo, 168 h
Outline: (§1)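 Oral once daily for 7 days, vehicle or 10, 30 or 100 mg/kg/day, Sprague-Dawley rats 8-12 weeks old, not fasted. Plasma sampled 0.5, 1, 2, 4, 12, 24 h after dosing on days 1 and 7 (1 rat/sex/time point). CMX157 and tenofovir measured by HPLC-MS/MS, LOQ 1 ng/ml (values below set to zero). Noncompartmental analysis; Cmax/Tmax by direct observation, AUC by linear-log trapezoidal rule.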

Rattus norvegicus [3] = test: Elimination half life in Sprague-Dawley rat assessed as tenofovir level at 10 mg/kg, po administered daily for 7 days measured on day 7; assay type: ADME, organism-based; design: dose 10 mg/kg, route oral; settings: in vivo, 168 h; outline: as §1
[4] = Cytotoxicity against human MT2 cells; assay type: cell-based
Outline: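 MT-2 cells in RPMI 1640 with 10% FBS and 10 mM HEPES, exposed to threefold serial drug dilutions. CC50 calculated from cell counts and viability.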

[5] = Cytotoxicity against human PBMC by XTT assay; assay type: cell-based
Outline: (§2)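 Fresh human PBMCs, seronegative for HIV and HBV, infected with HIV-1 clade B HT/92/599. Antiviral read-out by reverse transcriptase reduction; cytotoxicity by XTT staining. EC50, CC50 and CC50/EC50 taken from data plots, given as mean ± standard deviation of triplicate determinations.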

Rattus norvegicus [6] = test: AUC (0 to infinity) in Sprague-Dawley rat assessed as tenofovir level at 30 mg/kg, po administered daily for 7 days measured on day 7; assay type: ADME, organism-based, Plasma; design: time infinity, dose 30 mg/kg, route oral; settings: in vivo, 168 h; outline: as §1
Rattus norvegicus [7] = test: Tmax in Sprague-Dawley rat assessed as tenofovir level at 30 mg/kg, po administered daily for 7 days measured on day 7; assay type: ADME, organism-based; design: dose 30 mg/kg, route oral; settings: in vivo, 168 h; outline: as §1
[8] = Selectivity index, ratio of CC50 for human MT2 cells to EC50 for HIV1 LAI; assay type: toxicity, cell-based; settings: read-out: Ratio CC50/EC50
Rattus norvegicus [9] = test: Tmax in Sprague-Dawley rat assessed as tenofovir level at 100 mg/kg, po administered daily for 7 days measured on day 7; assay type: ADME, organism-based; design: dose 100 mg/kg, route oral; settings: in vivo, 168 h; outline: as §1
Hepatitis B virus [10] = test: Antiviral activity against HBV in human HepG2(2.2.15) cells assessed as viral DNA levels treated for 9 days measured after 24 hrs; assay type: functional, organism-based
Outline: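 Confluent 2.2.15 cells in RPMI 1640 with 2% FBS, given nine consecutive daily doses with daily medium change (six cultures per concentration on two replicate plates). HBV DNA quantified by blot hybridization 24 h after the last treatment.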

Rattus norvegicus [11] = test: Tmax in Sprague-Dawley rat assessed as tenofovir level at 10 mg/kg, po administered daily for 7 days measured on day 7; assay type: ADME, organism-based; design: dose 10 mg/kg, route oral; settings: in vivo, 168 h; outline: as §1
[12] = tested on: Human immunodeficiency virus 1; test: Antiviral activity against HIV1 clade B HT/92/599 isolate in human PBMC assessed as reduction in reverse transcriptase; assay type: functional, organism-based; settings: Human immunodeficiency virus 1, clade B; outline: as §2
[13] = Selectivity index, ratio of CC50 for human HepG2(2.2.15) cells to EC50 for HBV
Rattus norvegicus [14] = test: AUC (0 to infinity) in Sprague-Dawley rat assessed as tenofovir level at 100 mg/kg, po administered daily for 7 days measured on day 1; assay type: ADME, organism-based, Plasma; design: time infinity, dose 100 mg/kg, route oral; settings: in vivo, 168 h; outline: as §1
Rattus norvegicus [15] = test: Elimination half life in Sprague-Dawley rat assessed as tenofovir level at 100 mg/kg, po administered daily for 7 days measured on day 7; assay type: ADME, organism-based; design: dose 100 mg/kg, route oral; settings: in vivo, 168 h; outline: as §1
Rattus norvegicus [16] = test: Tmax in Sprague-Dawley rat assessed as tenofovir level at 10 mg/kg, po administered daily for 7 days measured on day 1; assay type: ADME, organism-based; design: dose 10 mg/kg, route oral; settings: in vivo, 168 h; outline: as §1
[17] = Cytotoxicity against human HepG2 cells by MTS assay; assay type: cell-based; settings: human, HepG2 cells
Outline: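 Exponentially growing HepG2 cells (parent hepatoma line); cytostatic effect measured by MTS method.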

Rattus norvegicus [18] = test: Elimination half life in Sprague-Dawley rat assessed as tenofovir level at 10 mg/kg, po administered daily for 7 days measured on day 1; assay type: ADME, organism-based; design: dose 10 mg/kg, route oral; settings: in vivo, 168 h
Outline: (§3)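 Sprague-Dawley rats (3/sex/group), about 8 to 12 weeks old and not fasted, got vehicle or 10, 30 or 100 mg/kg/day orally once daily for 7 days. Blood was drawn at 0.5, 1, 2, 4, 12 and 24 h after dosing on days 1 and 7 (1 rat/sex/time point). Plasma was deproteinized, then HPLC-MS/MS (LOQ 1 ng/ml, values below set to zero). Noncompartmental analysis, AUC by linear-log trapezoidal rule.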

Hepatitis B virus [19] = test: Antiviral activity against HBV in human HepAD38 cells assessed as intracellular viral DNA levels treated for 3 days measured on day 6 […] by RT-PCR; assay type: functional, organism-based
Outline: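 HepAD38 cells seeded at 5 x 10^5/well, grown 2-3 days with 0.3 µg/ml tetracycline, then induced by PBS wash and tetracycline/G418-free medium with or without compound at 37°C, 5% CO2. Medium changed after 3 days. Intracellular HBV DNA measured on day 6 postinduction by TaqMan real-time PCR against a plasmid standard curve, given as % of mock.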

Rattus norvegicus [20] = test: Tmax in Sprague-Dawley rat assessed as tenofovir level at 30 mg/kg, po administered daily for 7 days measured on day 1; assay type: ADME, organism-based; design: dose 30 mg/kg, route oral; settings: in vivo, 168 h; outline: as §1
Rattus norvegicus [21] = test: AUC (0 to infinity) in Sprague-Dawley rat assessed as tenofovir level at 100 mg/kg, po administered daily for 7 days measured on day 7; assay type: ADME, organism-based, Plasma; design: time infinity, dose 100 mg/kg, route oral; settings: in vivo, 168 h; outline: as §1
Rattus norvegicus [22] = test: Elimination half life in Sprague-Dawley rat assessed as tenofovir level at 30 mg/kg, po administered daily for 7 days measured on day 1; assay type: ADME, organism-based; design: dose 30 mg/kg, route oral; settings: in vivo, 168 h; outline: as §1
[23] = Selectivity index, ratio of CC50 for human PBMC to EC50 for HIV1 clade B HT/92/599 isolate; outline: as §2
Rattus norvegicus [24] = test: Elimination half life in Sprague-Dawley rat assessed as tenofovir level at 30 mg/kg, po administered daily for 7 days measured on day 7; assay type: ADME, organism-based; design: dose 30 mg/kg, route oral; settings: in vivo, 168 h; outline: as §1
[25] = Cytotoxicity against human HepG2(2.2.15) cells after 24 hrs by neutral red uptake assay; assay type: cell-based; settings: human, HepG2 2.2.15 cells
Outline: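 Confluent 2.2.15 cells given nine daily treatments. Neutral red uptake read by absorbance of internalized dye 24 h after the last treatment, three cultures per concentration.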

Rattus norvegicus [26] = test: AUC (0 to infinity) in Sprague-Dawley rat assessed as tenofovir level at 30 mg/kg, po administered daily for 7 days measured on day 1; assay type: ADME, organism-based, Plasma; design: time infinity, dose 30 mg/kg, route oral; settings: in vivo, 168 h; outline: as §3
Rattus norvegicus [27] = test: AUC (0 to infinity) in Sprague-Dawley rat assessed as tenofovir level at 10 mg/kg, po administered daily for 7 days measured on day 1; assay type: ADME, organism-based, Plasma; design: time infinity, dose 10 mg/kg, route oral; settings: in vivo, 168 h; outline: as §1
Rattus norvegicus [28] = test: Tmax in Sprague-Dawley rat assessed as tenofovir level at 100 mg/kg, po administered daily for 7 days measured on day 1; assay type: ADME, organism-based; design: dose 100 mg/kg, route oral; settings: in vivo, 168 h; outline: as §1
Rattus norvegicus [29] = test: Elimination half life in Sprague-Dawley rat assessed as tenofovir level at 100 mg/kg, po administered daily for 7 days measured on day 1; assay type: ADME, organism-based; design: dose 100 mg/kg, route oral; settings: in vivo, 168 h; outline: as §1
[30] = Selectivity index, ratio of CC50 for human HepG2 cells to EC50 for HBV

EC50 [1]: 0.65 µM
AUC (Rattus norvegicus [2]): 1226.9 ng·h/mL
beta t1/2 (Rattus norvegicus [3]): 9.2 h
AUC (Rattus norvegicus [6]): 2790.5 ng·h/mL
Tmax (Rattus norvegicus [7]): 4 h
Tmax (Rattus norvegicus [9]): 12 h
EC50 (Hepatitis B virus [10]): 7.2 µM
Tmax (Rattus norvegicus [11]): 2.4 h
EC50 [12]: 3.2 µM
AUC (Rattus norvegicus [14]): 3639.5 ng·h/mL
beta t1/2 (Rattus norvegicus [15]): 9 h
Tmax (Rattus norvegicus [16]): 2 h
beta t1/2 (Rattus norvegicus [18]): 10.9 h
EC50 (Hepatitis B virus [19]): 2.25 µM
Tmax (Rattus norvegicus [20]): 4 h
AUC (Rattus norvegicus [21]): 7373.4 ng·h/mL
beta t1/2 (Rattus norvegicus [22]): 10.1 h
beta t1/2 (Rattus norvegicus [24]): 7.6 h
AUC (Rattus norvegicus [26]): 1808.1 ng·h/mL
AUC (Rattus norvegicus [27]): 775.2 ng·h/mL
Tmax (Rattus norvegicus [28]): 12 h
beta t1/2 (Rattus norvegicus [29]): 7.2 h
SMILES: C[C@H](Cn1cnc2c(N)ncnc21)OCP(=O)(O)O [TENOFOVIR ANHYDROUS]
CC50 [4]: > 100 µM
CC50 [5]: 1270 µM
selectivity ratio [8]: > 154
Ratio CC50/EC50 [13]: >41.7
CC50 [17]: > 100 µM
Ratio CC50/EC50 [23]: 396
CC50 at 24 h [25]: > 300 µM
Ratio CC50/EC50 [30]: >133

EC50 [1]: 0.007 µM
SMILES: CCCCCCCCCCCCCCCCOCCCOP(=O)(O)CO[C@H](CO)Cn1cnc2c(N)ncnc21
